Data on one substance can be found in PMC5383082 (International Journal of Nanomedicine, 2017).

For data set [1], the system named is KB cells. Nature of the data set: MTT cytotoxicity assay. In kind it is cell-based. The method in brief:
(§1)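 Cells kept in folate-free medium were seeded at 5×10^3 per well and grown 24 h. They were then exposed for 2 h at 37°C to serial dilutions of 1.56–25.00 μg/mL DOX equivalent, followed by 72 h in drug-free DMEM. MTT (5 mg/mL stock) was added for 4 h, formazan was dissolved in DMSO and absorbance read at 490 nm. Five parallel experiments; mean ± SD.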

The test system of another data set is Subcutaneous KB tumors. Nature of the data set: KB xenograft tumor mouse model. It counts as in vivo, BALB/c nude mice. The note with it: KB xenograft nude mice, single i.v. dose 8 mg/kg DOX. The method in brief: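 Female BALB/c nude mice (6–8 weeks, 16–18 g) were inoculated subcutaneously in the front armpit with 2.5×10^6 KB cells. Once tumors were established, mice got a single tail-vein injection of 8 mg/kg DOX equivalent; saline served as control. Tumors were measured every 4 days, with volume = length × width² × 0.52. Body weight was recorded every 4 days and survival was followed. n=6 per group; mean ± SD.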

Data set [2] concerns KB cells. The data set is described as follows: Apoptosis assay. To be noted: 3 μg/mL DOX. It counts as cell-based. The method in brief: (§2)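 HeLa or KB cells were seeded at 4×10^5 per well, cultured 24 h, then exposed to conjugates at 3 μg/mL DOX for 24 h at 37°C. For receptor blocking, 1 mM free folate was added before the drug. Trypsinized and floating cells were pooled and stained with annexin V-FITC/PI. 20,000 cells per sample were analysed by flow cytometry, with FSC/SSC gating to exclude debris. Q2 was scored as late and Q4 as early apoptosis. Mean ± SD, three independent experiments.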

Data set [3] deals with KB cells. Nature of the data set: Cellular uptake. In kind it is cell-based. The method in brief: (§3)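 Cells were grown 48 h in folate-free RPMI 1640, then given conjugates at 5 μg/mL DOX for 1 h at 37°C. For blocking, 1 mM free folate was added before the conjugates. For microscopy, monolayers were rinsed 3× with PBS, fixed in 4% paraformaldehyde for 15 min and imaged by fluorescence at equal exposure. For flow cytometry, 3×10^5 trypsinized cells per tube received the same treatment and were rinsed before reading.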

Data set [4] in a line: Pharmacokinetic analysis of plasma DOX after intravenous injection. To be noted: Kunming mice, i.v. 5 mg/kg DOX, noncompartmental. It counts as in vivo.
The subject of data set [5] is HeLa cells. The data set is described as follows: Apoptosis assay. It counts as cell-based. The note with it: 3 μg/mL DOX. The method in brief: as §2
Data set [6] relates to HeLa cells. The data set is described as follows: MTT cytotoxicity assay. In kind it is cell-based. The method in brief:
as §1

The nature of data set [7]: Tissue distribution of DOX after intravenous injection. The note with it: mice, i.v. 5 mg/kg, compared with free DOX. In kind it is in vivo. The method in brief:
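Male Kunming mice (~25 g, 6–8 weeks) received 5 mg/kg DOX equivalent intravenously. Heart, liver, spleen and kidney were collected at 30 min and 3 h. Tissue was homogenized in ethanol/HCl/water and centrifuged at 12,000 rpm for 15 min. DOX in the supernatant was measured by fluorescence spectrophotometry. n=4; mean ± SD.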

Data set [8] has as its system HeLa cells. The data set is described as follows: Cellular uptake. It counts as cell-based. The method in brief: as §3
Where [9] appears, read: 2 h drug incubation then 72 h culture, DOX concentration, mean ± SD.

For the substance “folate-polyethylene glycol-immunoglobulin G-doxorubicin [FA-PEG-IgG-DOX]”, in the data set on KB cells [1], the “IC50 as fraction of that of IgG-DOX” value is reported as “about 1/12” and the “antitumor activity, times higher than IgG-DOX” value is “at least 8 times”. The IC50 in the data set on KB cells [1] (setting [9]) was 1.78 ± 0.4 µg/mL. In the data set with Subcutaneous KB tumors, the body weight change entry was “minor body weight reduction”, the “survival of treated mice” value is “prolonged the survival of treated mice compared with DOX” and the “tumor growth from day 12 to day 25” value is reported as “maintained a very low growth rate”. Further, the “average tumor size at day 25 after injection” value in the data set on Subcutaneous KB tumors (day 25) stood at 553 mm^3. Also, the “proapoptotic effect after pretreatment with 1 mM folate” value in the data set with KB cells [2] is “significantly diminished”. Moreover, the “fluorescence intensity (microscopy)” value in the data set on KB cells [3] (5 μg/mL DOX, 1 h, 37°C) is “apparently higher than IgG-DOX”. Also, in the data set with KB cells [3] (1 mM folate pretreatment), the “uptake after 1 mM folate pretreatment (microscopy)” value is reported as “could be blocked”. Further, in data set [4], the “AUC(0–∞)” value worked out at 992.943 μg/mL⋅h, the CLz is 0.19 mL/day/kg, the Cmax stood at 225.275 ng/mL and the Vz is 0.070 L/kg. Also, in the data set with HeLa cells [5], the “proapoptotic effect after pretreatment with 1 mM folate” value is “significantly diminished”. Moreover, in the data set with HeLa cells [6], the “IC50 as fraction of that of IgG-DOX” value is “about 1/8” and the “antitumor activity, times higher than IgG-DOX” value is listed as “at least 8 times”. In the data set on HeLa cells [6] (setting [9]), the IC50 was 3.22 ± 0.9 µg/mL. Also, in [7], the “DOX concentration in the heart” value was “at the same level with that following free DOX injection”. The “fluorescence intensity (microscopy)” value with HeLa cells [8] (5 μg/mL DOX, 1 h, 37°C) is reported as “apparently higher than IgG-DOX”. For the same substance, the “uptake after 1 mM folate pretreatment (microscopy)” value in the data set with HeLa cells [8] (1 mM folate pretreatment) is recorded as “could be blocked”.
